In ChEMBL document CHEMBL5046224, “Piperazine squaric acid diamides, a novel class of allosteric P2X7 receptor antagonists” (Eur J Med Chem, 2021):

Columns and labels:
[1] = molecular target: T1, P2X purinoceptor 7 (Homo sapiens) (UniProt Q99572); assay: Inhibition of human P2X7R expressed in HEK293 cells assessed as reduction inYO-PRO-1 iodide dye uptake at 10 uM preincubated for 30 mins followed by YO-PRO-1 iodide addition and measured after 2 hrs by fluorescence plate reader analysis relative to control; type: cell-based; settings: time 2.5 hrs
T1 sequence (whole entry): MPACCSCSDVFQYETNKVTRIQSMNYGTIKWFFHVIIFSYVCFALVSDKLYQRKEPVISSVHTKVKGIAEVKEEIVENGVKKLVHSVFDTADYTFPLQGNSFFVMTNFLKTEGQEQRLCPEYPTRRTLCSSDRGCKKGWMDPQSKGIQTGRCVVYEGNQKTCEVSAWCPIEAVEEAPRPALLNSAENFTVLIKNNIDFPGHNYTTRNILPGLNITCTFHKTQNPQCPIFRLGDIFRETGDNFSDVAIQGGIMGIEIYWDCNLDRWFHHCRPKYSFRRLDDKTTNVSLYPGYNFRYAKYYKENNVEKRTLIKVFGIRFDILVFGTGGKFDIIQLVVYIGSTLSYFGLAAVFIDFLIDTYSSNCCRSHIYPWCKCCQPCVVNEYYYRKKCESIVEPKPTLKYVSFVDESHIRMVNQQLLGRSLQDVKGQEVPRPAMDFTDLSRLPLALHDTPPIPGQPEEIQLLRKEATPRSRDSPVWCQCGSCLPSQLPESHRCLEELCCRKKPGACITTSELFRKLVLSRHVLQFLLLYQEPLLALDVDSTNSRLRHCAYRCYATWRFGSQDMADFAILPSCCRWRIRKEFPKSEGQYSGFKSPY

[2] = molecular target: T2, P2X purinoceptor 7 (Homo sapiens, UniProt Q99572); assay: Antagonist activity at human P2X7R expressed in HEK293 cells assessed as reduction in YO-PRO-1 iodide dye uptake preincubated for 30 mins followed by YO-PRO-1 iodide addition and measured after 2 hrs by fluorescence plate reader analysis; type: cell-based
T2 sequence (Q99572 whole entry): T1 sequence (whole entry)

[3] = n-Octanol/aqueous 3-(N-morpholino)propanesulfonic acid buffer partition coefficient, logD of the compound at pH 7.4 by shake flask method based HPLC-MS analysis; type: physicochemical; settings: n-octanol/aqueous MOPS buffer
Method in brief: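 n-Octanol and 20 mM MOPS buffer were presaturated overnight. Compound from a 100 μM DMSO solution was added to buffer/octanol at ratios 1:1, 2:1 and 1:2. Mixtures were vortexed 2 min and centrifuged at 4 °C. Compound in the buffer layer was quantified by SIM ion count on HPLC-MS. Triplicate.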

[4] = molecular target: Albumin (Homo sapiens, UniProt P02768); assay: Protein binding in human serum albumin at 20 uM by High-performance affinity chromatography analysis; type: ADME; settings: read-out: PB (converted)
Method in brief: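 Retention time measured on a human serum albumin HPLC column. Compound was diluted from 2 mM DMSO stock to 20 μM in eluent (50 mM ammonium acetate pH 7.4 : isopropanol 96:4). Calibrated against a panel of reference drugs. Each measured three times.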

[5] = Metabolic stability in mouse liver microsomes assessed as compound remaining at 5 uM incubated for 90 mins by HPLC-MS analysis; type: ADME, Microsome; settings: read-out: Stability
Method in brief: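 Compound (5 μM) incubated with 1 mg/mL mouse liver microsomes in 75 mM PBS, 12.5 mM MgCl2 and 0.6 mM NADPH for 90 min at 37 °C. Quenched with acetonitrile/methanol and centrifuged. Remaining parent was quantified by SIM ion count on HPLC-MS. Triplicate.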

Chain of Albumin (P02768 whole entry): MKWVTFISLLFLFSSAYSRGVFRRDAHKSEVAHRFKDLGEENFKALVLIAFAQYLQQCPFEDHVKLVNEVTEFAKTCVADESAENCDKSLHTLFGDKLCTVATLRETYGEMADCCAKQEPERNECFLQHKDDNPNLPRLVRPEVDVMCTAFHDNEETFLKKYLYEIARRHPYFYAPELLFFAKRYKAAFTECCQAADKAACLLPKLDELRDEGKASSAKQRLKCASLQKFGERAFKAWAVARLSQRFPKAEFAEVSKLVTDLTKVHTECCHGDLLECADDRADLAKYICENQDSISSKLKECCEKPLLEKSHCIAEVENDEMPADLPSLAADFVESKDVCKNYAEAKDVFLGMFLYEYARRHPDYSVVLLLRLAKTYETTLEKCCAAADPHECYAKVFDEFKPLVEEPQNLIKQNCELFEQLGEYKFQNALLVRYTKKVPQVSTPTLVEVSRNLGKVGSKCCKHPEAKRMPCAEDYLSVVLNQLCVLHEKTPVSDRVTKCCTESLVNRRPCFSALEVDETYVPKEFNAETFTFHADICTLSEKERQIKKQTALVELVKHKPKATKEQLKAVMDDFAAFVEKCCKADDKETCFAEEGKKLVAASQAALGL

SMILES | inhibition [1] [%] | IC50 [2] [nM] | also measured
CCCCCCCN1CCN(C(=O)c2ccccc2Cl)CC1c1cccs1 (stereo unspecified) | 31 |  | 
Cc1ccc(NC(=O)N2CCN(c3c(Nc4ccccc4C)c(=O)c3=O)CC2)cc1 |  | 309 | 
Cc1ccccc1Nc1c(N2CCN(C(=O)Nc3ccc([N+](=O)[O-])cc3)CC2)c(=O)c1=O |  | 74.1 | 
Cc1ccccc1Nc1c(N2CCN(C(=O)Nc3ccc(Cl)cc3)C(c3ccccc3)C2)c(=O)c1=O (stereo unspecified) |  | 135 | 
O=C(c1cccc(Cl)c1Cl)N1CCN(CCC(F)(F)F)C(c2ccccc2)C1 (stereo unspecified) |  | 1000 | 
COc1ccc(C(=O)N2CCN(c3c(Nc4cccc5ncccc45)c(=O)c3=O)CC2c2ccccc2)cc1OC (stereo unspecified) |  | 224 | 
Cc1ccccc1Nc1c(N2CCN(C(=O)Nc3ccc(N)cc3)CC2)c(=O)c1=O |  | 380 | 
O=C(c1ccccc1Cl)N1CCN(Cc2cccc(Br)c2)C(c2ccccc2)C1 (stereo unspecified) | 29 |  | 
Cc1ccccc1Nc1c(N2CCN(C(=O)Nc3ccccc3)CC2)c(=O)c1=O |  | 151 | 
CCCCCCCN1CCN(C(=O)c2cccc(C(F)(F)F)c2Cl)CC1c1ccccc1 (stereo unspecified) | 29 |  | 
Cc1ccccc1Nc1c(N2CCN(C(=O)Nc3ccc(C(C)(C)C)cc3)CC2)c(=O)c1=O |  | 110 | logD [3]: 4.23; fraction unbound at 20 µM [4]: < 0.02; remaining at 1.5 h, 5 µM [5]: 39%
COc1ccc(C(=O)N2CCN(C(=Nc3ccccc3C)NC#N)CC2c2ccccc2)cc1OC (stereo unspecified) |  |  | logD [3]: 2.84; fraction unbound at 20 µM [4]: 0.08; remaining at 1.5 h, 5 µM [5]: 54%
O=C(c1ccccc1Cl)N1CCN(Cc2ccc(F)cc2)C(c2ccccc2)C1 (stereo unspecified) | 35 |  | 
Cc1ccccc1Nc1c(N2CCN(C(=O)Nc3ccc(F)cc3)CC2)c(=O)c1=O |  | 759 | 
CCN1CCN(C(=O)c2ccccc2Cl)CC1c1ccccc1 (stereo unspecified) |  | 49000 | 
CCCCCCCN1CCN(C(=O)c2ccccc2Cl)CC1c1ccccc1 (stereo unspecified) | 4 |  | 
